APJ antagonist: antagonists of human APJ apelin receptor. CHO-K1 APJ beta-arrestin complementation, luminescence. actives 0.32% (n = 330,000). inhibition, % at 20 µM. P35414;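 active means inhibition above about 40% at 20 µM, limit read from the data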;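 further: cells challenged with 10 nM apelin-13 agonist together with compound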
EBI2 block: antagonists of human EBI2 receptor; AID 651636; inhibition, % at 5 µM; EBI2 beta-arrestin recruitment, luminescence, 7a,25-OHC stimulated; P32249; actives 0.81% (n = 360,000); in the data active means inhibition above about 38%;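 further: enzyme fragment complementation signal reports receptor beta-arrestin coupling in cells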
CCR6 antag: CCR6 (human) receptor antagonism. P51684. CHO-K1 CCR6 PathHunter beta-arrestin, luminescence, CCL20-stimulated. inhibition, % at 20 µM. actives 0.49% (n = 340,000). AID 493098;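 active means compounds whose inhibition of the agonist-driven luminescence signal at 20 µM reaches about 50%, limit read from the data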;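 further: cells stimulated with CCL20 at 14 nM final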
m5-HT2A agonist: activates the mouse 5-HT2A serotonin receptor. P35363. CHO-K1 mHTR2A beta-arrestin complementation, luminescence; percent of 30 µM serotonin response. activation, % at 7.6 µM. actives 0.66% (n = 360,000). AID 624169;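 active means activation above a run cutoff, the mean activation of all tested compounds plus 3 SD, cut at about 14% in these data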
Target sequence (P35363 whole entry, looked up): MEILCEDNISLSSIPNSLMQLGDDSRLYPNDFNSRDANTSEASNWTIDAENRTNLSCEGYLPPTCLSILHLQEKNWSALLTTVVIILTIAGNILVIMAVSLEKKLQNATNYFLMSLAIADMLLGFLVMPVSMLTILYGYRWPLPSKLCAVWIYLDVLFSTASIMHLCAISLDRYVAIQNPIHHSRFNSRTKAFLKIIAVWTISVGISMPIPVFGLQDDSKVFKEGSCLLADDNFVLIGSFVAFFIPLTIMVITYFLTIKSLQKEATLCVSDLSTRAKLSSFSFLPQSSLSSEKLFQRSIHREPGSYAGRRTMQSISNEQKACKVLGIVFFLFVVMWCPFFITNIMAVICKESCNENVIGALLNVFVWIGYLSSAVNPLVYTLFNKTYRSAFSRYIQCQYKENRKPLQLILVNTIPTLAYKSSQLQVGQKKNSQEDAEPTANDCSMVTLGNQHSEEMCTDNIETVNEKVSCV
APJ agonist: activates the human apelin receptor APJ; AID 2520; CHO-K1 APJ PathHunter beta-arrestin, luminescence; 0% DMSO wells, 100% apelin; activation, % at 20 µM; actives 0.11% (n = 330,000);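 active means activation more than six SD over the plate average, tested at 20 µM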
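Material: engineered CHO-K1 APJ arrestin reporter cells; amount: 1000 CHO-K1 reporter cells seeded per well; incubation: compound stimulation 90 min at 25 °C, detection 60 min; signal: luminescent beta-gal fragment complementation, chemiluminescent substrate; read-out basis: APJ agonist activity; controls: DMSO-only wells as negative, 10 nM Apelin-13 as positive control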
CXCR6 block: inhibitors of human CXCR6 receptor; actives 0.36% (n = 360,000); inhibition, % at 20 µM; CHO-K1 PathHunter CXCR6 beta-arrestin, luminescence; in the data active means inhibition above about 34%, passing the limit was not always enough;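 further: antagonist mode with CXCL16 agonist at 10 nM final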
APJ ag confirm: APJ receptor agonism confirmation; shares compounds with APJ agonist; CHO-K1 APJ PathHunter beta-arrestin, luminescence; activation, % at 20 µM; actives 10% (n = 310);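 active means activation above 40%, taking the highest of four retests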
MOR ag counter: activates human mu opioid receptor in HTR2A counterscreen; shares compounds with m5-HT2A agonist; actives 5.3% (n = 2,300); activation, % at 9.3 µM; U2OS OPRM1 beta-arrestin PathHunter, luminescence; DMSO 0%, DAMGO 9.3 µM 100%;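 active means mean activation above the mean of DMSO-only wells plus 3 SD, cut at about 0.5% in these data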
HTR2A ag conf: mouse HTR2A agonism confirmed; shares compounds with m5-HT2A agonist; CHO-K1 PathHunter beta-arrestin recruitment, luminescence; DMSO 0%, 30 µM serotonin 100%; activation, % at 7.6 µM; actives 19% (n = 2,300);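 active means mean activation across triplicates above the hit threshold derived in the original primary screen, cut at about 15% in these data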
Of the large screens only hits and unclear results are named; the others gave an inactive call (follow-up assays come after a bar, where shown); ! = a repeat was not active. Shown are actives, neighbours in structure and some others; about 2.1% of the full set was active somewhere.

CC1=C2[C@H]3OC(=O)[C@@H](C)[C@@H]3CC[C@@]2(C)C=CC1=O	none
O=C(COc1ccccc1)N1CCN(CC2CC3C=CC2C3)CC1 (stereo not given)	none
CC1CCC(N2CCN(C(=O)COc3ccccc3)CC2)CC1 (stereo not given)	none
CC(C)N1CCOC(c2ccc(O)c(O)c2)C1 (stereo not given)	m5-HT2A agonist 34.7 (no result: APJ antagonist, CCR6 antag, APJ agonist) | MOR ag counter inactive | HTR2A ag conf 112.9
CCn1nc(/C=C/c2ccccc2)nc2c(=O)n(C)c(=O)nc1-2	none
CCOc1ccc2nc(N=Nc3c(O)[nH]c(=S)[nH]c3=O)sc2c1	APJ antagonist 56, CCR6 antag 50
O=c1c2ccccc2nc(-c2cccs2)n1-c1ccccc1	none
CCOC(=O)c1c(C)n(C(C)C)c2ccc(OC(=O)c3ccc(N4C(=O)CCC4=O)cc3)cc12	m5-HT2A agonist 16.1 | MOR ag counter inactive | HTR2A ag conf inactive
CCn1nc(-c2cccs2)nc2c(=O)n(C)c(=O)nc1-2	CCR6 antag 100 (no result: APJ antagonist, APJ agonist)
CN1CCN(c2ncc(C=O)s2)CC1	none
CCN(CC)C(=O)c1ccc(NC(=O)CN2CCc3cc(OC)c(OC)cc3C2)cc1	none
COc1ccc(CN2C(=O)NC(=O)/C(=C\c3ccco3)C2=O)cc1	APJ agonist 18 | APJ ag confirm inactive
CN1C[C@H](CO)C=C2c3cccc4[nH]cc(c34)C[C@H]21	m5-HT2A agonist 30, APJ agonist 17 | APJ ag confirm inactive | MOR ag counter inactive | HTR2A ag conf 94
Cc1ccc(/C=C2\C(=O)NC(=S)N(c3ccccc3F)C2=O)s1	CCR6 antag 96, CXCR6 block 40 (no result: APJ antagonist, APJ agonist)
Clc1ccccc1CN1CCN(c2ccccc2)CC1	m5-HT2A agonist 26.6 | MOR ag counter inactive | HTR2A ag conf 53.3
CC(C)[C@H]1C(=O)N2CCC[C@H]2[C@]2(O)O[C@](NC(=O)[C@@H]3C=C4c5cccc6[nH]cc(c56)C[C@H]4N(C)C3)(C(C)C)C(=O)N12	m5-HT2A agonist 49
CC(C)NS(=O)(=O)c1ccc(OCC(=O)N2CCN(Cc3ccccc3)CC2)cc1	none
COc1ccc(N2C(=O)/C(=C/C=C/c3ccccc3[N+](=O)[O-])C(=O)NC2=S)cc1	CCR6 antag 59 (no result: EBI2 block, m5-HT2A agonist, CXCR6 block)
Cc1ccc(/C=C2/Sc3ccc(C(=O)N4CCC5(CC4)OCCO5)cc3NC2=O)cc1	none
CC1=CC2/C=C(\C)CCC(O)C(O)/C=C/C(=O)C23C(=O)NC(CC(C)C)C3C1C (stereo not given)	EBI2 block 47
COc1cc(/C=C/[N+](=O)[O-])ccc1O	CCR6 antag 56
C/C1=C\[C@@H](C)C/C=C/[C@H]2[C@@H]3O[C@]3(C)[C@@H](C)[C@H]3[C@H](Cc4c[nH]c5ccccc45)NC(=O)[C@]32C(=O)/C=C/C(=O)[C@@H]1O	m5-HT2A agonist 22
NC(N)=N/N=C/c1cn(-c2ccccc2)nc1-c1cccs1	APJ agonist 11
O=c1[nH]c2ccccc2n1C1CCN(C(CCc2ccccc2)c2nnnn2-c2ccc3c(c2)OCCO3)CC1 (stereo not given)	none (no result: APJ antagonist, CCR6 antag, APJ agonist)
CC(C)C[C@H]1C(=O)N2CCCC2[C@]2(O)O[C@](NC(=O)[C@@H]3C=C4c5cccc6[nH]cc(c56)CC4N(C)C3)(C(C)C)C(=O)N12 (stereo not given in full)	m5-HT2A agonist 30
Cc1nn(Cc2ccc(Cl)cc2Cl)c(Cl)c1C(=O)Nc1ccc(OC(F)F)cc1	none
O=C1NC(=O)N(Cc2ccco2)C(=O)/C1=C/c1ccc(-c2cccc([N+](=O)[O-])c2)o1	CCR6 antag 65
O=C(c1cc(C(=O)NCc2ccccc2)c(=O)n(Cc2ccccc2)c1)c1cc(Br)ccc1O	none
OC(COCc1ccc(Cl)cc1)CN1CC=C(c2ccccc2)CC1 (stereo not given)	m5-HT2A agonist 19!
CN(C)c1ccc(/C=C/c2cc[n+](C)c3ccccc23)cc1	CCR6 antag 54! (no result: APJ antagonist, APJ agonist)
Cc1cc(Cl)ccc1OC(C)C(=O)O (stereo not given)	m5-HT2A agonist 15
CCCC[N+]1(C)[C@@H]2CC(OC(=O)[C@H](CO)c3ccccc3)C[C@H]1[C@@H]1O[C@@H]12 (stereo not given in full)	none
Cc1ncc(C(=O)O)n1C(C)c1ccccc1 (stereo not given)	none (no result: APJ antagonist, CCR6 antag, APJ agonist)
c1ccc(C2N3CCCN23)cc1 (stereo not given)	none
C[C@@H]1CN([C@H](C)CO)C(=O)CCCn2nncc2CO[C@@H]1CN(C)C(=O)Oc1ccccc1	none (no result: APJ antagonist, CCR6 antag, APJ agonist)
Cc1nc2cc(F)ccc2n1C1CCN(Cc2nnnn2CCc2ccccc2)CC1	none
ON1C2CCCCC2N(O)C1c1ccccc1 (stereo not given)	CCR6 antag 67
CC(=O)Nc1ccc(OC(=O)N(C)c2ccc(C)cc2)cc1	none
CS(=O)(=O)c1ccc(C2=C(CNC(=O)c3cccs3)[C@H]3CC[C@@H](C2)N3CCOc2ccccc2)cc1	none (no result: APJ antagonist, CCR6 antag, APJ agonist)
CN1C(=O)NC(=O)[C@]2(Cc3ccccc3N3CCN(c4ccccc4)CC32)C1=O (stereo not given in full)	m5-HT2A agonist 16.6 | MOR ag counter inactive | HTR2A ag conf inactive
O=C(c1cc2c(s1)-c1ccccc1OC2)N1CCC2(CC1)OCCO2	EBI2 block 88
COc1ccc(-n2nnnc2C(c2ccccc2OC(F)(F)F)N2CCC(n3c(=O)[nH]c4ccccc43)CC2)cc1 (stereo not given)	m5-HT2A agonist 15.7 (no result: APJ antagonist, CCR6 antag, APJ agonist) | HTR2A ag conf inactive
COC(=O)C1=C(c2cc3ccccc3s2)C[C@@H]2CC[C@H]1N2C(=O)NCc1ccco1	none
O=C1OC(c2ccc(Cl)cc2)=N/C1=C\N1CC2CC(C1)c1cccc(=O)n1C2 (stereo not given)	none
COC(=O)C1=C(c2ccccc2OCc2ccccc2)C[C@@H]2CC[C@H]1N2C(=O)NCCOc1ccc(OC)cc1	EBI2 block 51
COC(=O)C1=C(c2ccccc2OCc2ccccc2)C[C@@H]2CC[C@H]1N2C(=O)NCc1ccc(N(C)C)cc1	none
COc1ccccc1OCC(=O)N1CCN(Cc2ccc3c(c2)OCO3)CC1	none
CCOC(=O)[C@]12Cc3cc(OC)ccc3[C@H]1N(C1CCCCC1)C(=O)c1cc(OC)ccc12	none (no result: APJ antagonist, CCR6 antag, APJ agonist)
